Calls of active or inactive are those of the source. The calls are words filed in the database; no cut-off is given here.
What was measured:
Trypanosoma cruzi [1] = assay: Antitrypanosomal activity against bloodstream trypomastigote stage of Trypanosoma cruzi Y infected in monkey LLC-MK2 cells assessed as reduction in parasite motility measured after 24 hrs by neubauer chamber method; type: functional, organism-based; conditions: LLC-MK2, 24 h
How it was run: (§1)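 Y strain trypomastigotes from LLC-MK2 supernatants, 4x10^5/well, incubated 24 h at 37°C, 5% CO2 with five concentrations; viable parasites counted by motility in Neubauer chamber. Inhibition versus untreated cultures; IC50 by non-linear regression; benznidazole reference.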

[2] = Cytotoxicity against mouse J774 cells assessed as reduction in cell viability after 72 hrs by alamar blue assay; type: cell-based
How it was run: (§2)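 H9c2 or J774 cells (1 x 10^4/well) in DMEM/10% FBS preincubated 24 h, then exposed 72 h to six concentrations (0.41 to 100 µM) in triplicate, DMSO under 1%. Viability by AlamarBlue, read after 6 h at 570/600 nm; CC50 from three independent experiments; gentian violet positive control.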

[3] = Cytotoxicity against rat H9c2 cells assessed as reduction in cell viability after 72 hrs by alamar blue assay; type: cell-based; how it was run: as §2
[4] = Safety index, ratio of compound CC50 to gentian violet CC50 for cytotoxicity against mouse J774 cells; type: cell-based; how it was run: as §2
[5] = Safety index, ratio of compound CC50 to gentian violet CC50 for cytotoxicity against rat H9c2 cells; type: cell-based; how it was run: as §2
Trypanosoma cruzi [6] = assay: Potency index, ratio of benznidazole IC50 to compound IC50 for antitrypanosomal activity against bloodstream trypomastigote stage of Trypanosoma cruzi Y infected in monkey LLC-MK2 cells; type: functional; how it was run: as §1
[7] = molecular target: Cruzipain (Trypanosoma cruzi) (UniProt P25779); assay: Inhibition of recombinant Trypanosoma cruzi cruzain at 10 uM preincubated for 10 mins followed by Z-FR-AMC substrate addition measured for 5 mins at 12 secs time interval by […] relative to control
Sequence of Cruzipain (Trypanosoma cruzi) (P25779 123-467 limits assumed): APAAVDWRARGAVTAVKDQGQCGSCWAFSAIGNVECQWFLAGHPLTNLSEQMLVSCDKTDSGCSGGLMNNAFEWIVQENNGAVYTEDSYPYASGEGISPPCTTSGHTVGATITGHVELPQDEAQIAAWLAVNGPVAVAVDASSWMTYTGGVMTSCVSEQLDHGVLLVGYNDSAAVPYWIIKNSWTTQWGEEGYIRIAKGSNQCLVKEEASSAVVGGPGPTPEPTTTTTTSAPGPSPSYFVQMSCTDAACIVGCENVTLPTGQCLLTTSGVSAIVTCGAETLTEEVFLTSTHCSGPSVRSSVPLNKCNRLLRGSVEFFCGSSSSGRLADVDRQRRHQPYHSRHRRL
How it was run: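 Cruzain 0.5 nM in 0.1 M sodium acetate pH 5.5, 1 mM beta-mercaptoethanol, 0.01% Triton X-100, 25 °C; 10 min preincubation, then Z-FR-AMC 2.5 µM (Km 1 µM). Fluorescence (ex 340, em 440) read continuously 5 min; initial rates versus DMSO control. Screens at 10 µM, two independent runs in triplicate; IC50 from at least seven concentrations, four-parameter fit, at least two curves.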

Trypanosoma cruzi [8] = assay: Antitrypanosomal activity against bloodstream trypomastigote stage of Trypanosoma cruzi Y assessed as induction of mitochondrial membrane potential loss at 0.4 to 0.8 uM measured after 24 hrs by Rho-123 staining based FACS analysis; type: functional, organism-based
How it was run: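 Trypomastigotes (1 x 10^7/mL) from LLC-MK2 culture supernatants, exposed 24 h at 37°C in DMEM with FBS; washed in PBS, stained 15 min with 5 µg/mL Rhodamine 123, washed, analysed immediately by flow cytometry; 10,000 events gated on trypomastigote region.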

Trypanosoma cruzi [9] = assay: Induction of apoptosis in bloodstream trypomastigote stage of Trypanosoma cruzi Y assessed as viable cells at 0.4 uM measured after 24 hrs by Annexin V-FITC/propidium iodide staining based flow cytometry (reference value: 89.73%); type: functional
Trypanosoma cruzi [10] = assay: Induction of apoptosis in bloodstream trypomastigote stage of Trypanosoma cruzi Y assessed as early apoptotic cells at 0.4 uM measured after 24 hrs by Annexin V-FITC/propidium iodide staining based flow cytometry (reference value: 8.25%); type: functional
Trypanosoma cruzi [11] = assay: Induction of apoptosis in bloodstream trypomastigote stage of Trypanosoma cruzi Y assessed as late apoptotic cells at 0.4 uM measured after 24 hrs by Annexin V-FITC/propidium iodide staining based flow cytometry (reference value: 1.51%); type: functional
Trypanosoma cruzi [12] = assay: Induction of apoptosis in bloodstream trypomastigote stage of Trypanosoma cruzi Y assessed as necrotic cells at 0.4 uM measured after 24 hrs by Annexin V-FITC/propidium iodide staining based flow cytometry (reference value: 0.5%); type: functional
Trypanosoma cruzi [13] = assay: Antitrypanosomal activity against bloodstream trypomastigote stage of Trypanosoma cruzi Y infected in Balb/c mouse macrophages assessed as reduction in number of infected cells measured after 3 days by hoeschst staining based confocal microscopic method; type: functional, organism-based
How it was run: (§3)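 BALB/c peritoneal macrophages (5x10^4/well) in DMEM/10% FBS, infected with trypomastigotes (10:1) for 2 h, washed, held 24 h, then treated 72 h (test at 8, 2, 0.5 µM; benznidazole 5 µM control). Formaldehyde-fixed, Hoechst-stained, imaged by confocal high-content microscopy for infected cells and amastigotes per 100 cells; six determinations; ANOVA with Bonferroni.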

Trypanosoma cruzi [14] = assay: Antitrypanosomal activity against bloodstream trypomastigote stage of Trypanosoma cruzi Y infected in Balb/c mouse macrophages assessed as reduction in number of intracellular amastigotes measured after 3 days by hoeschst staining based confocal microscopic method; type: functional, organism-based; how it was run: as §3
Trypanosoma cruzi [15] = assay: Synergistic antitrypanosomal activity against bloodstream trypomastigote stage of Trypanosoma cruzi Y infected in monkey LLC-MK2 cells measured after 24 hrs in presence of benznidazole; type: functional
How it was run: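 Doubling dilutions of each drug alone or in fixed-ratio combinations tested on trypomastigotes by the 24 h motility assay; combination index by Chou-Talalay method and isobologram.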

Trypanosoma cruzi [16] = assay: (§4) Antitrypanosomal activity against bloodstream trypomastigote stage of Trypanosoma cruzi Y infected in Balb/c mouse assessed as reduction in blood parasitaemia at 25 mg/kg, po qd administered for 5 consecutive days starting from day 5 post infection measured on day 8 post infection relative to control; type: functional; set-up: scale not given: the % may be the effect or the level left
How it was run: (§5)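 Female BALB/c mice (18-22 g, 6-8 weeks) infected i.p. with 10^4 Y strain bloodstream trypomastigotes in saline; six per group. From day 5, oral dosing once daily for 5 days; vehicle saline with 20% DMSO. Parasitaemia counted as motile parasites in 5 µL tail-vein blood; reduction = (vehicle mean − treated mean)/vehicle mean × 100. Mortality followed to 30 days post-treatment.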

Trypanosoma cruzi [17] = assay: as §4, with “12” for “8”; type: functional; set-up: scale not given: the % may be the effect or the level left; how it was run: as §5
Trypanosoma cruzi [18] = assay: Antitrypanosomal activity against bloodstream trypomastigote stage of Trypanosoma cruzi Y infected in Balb/c mouse assessed as protection against mouse mortality at 25 mg/kg, po qd administered for 5 consecutive days starting from day 5 post infection measured up to 30 days post treatment; type: functional, organism-based; how it was run: as §5
Mus musculus [19] = assay: Toxicity in Balb/c mouse infected with Trypanosoma cruzi Y trypomastigotes assessed as behavioral alteration at 25 mg/kg, po qd administered for 5 consecutive days starting from day 5 post infection; type: organism-based; conditions: in vivo; how it was run: as §5
[20] = Solubility of the compound in pH 5.5 sodium acetate buffer at 10 uM; conditions: pH 5.5, 10 µM
Trypanosoma cruzi [21] = assay: Antitrypanosomal activity against bloodstream trypomastigote stage of Trypanosoma cruzi Y infected in Balb/c mouse macrophages assessed as reduction in number of infected cells at 0.5 uM measured after 3 days by hoeschst staining based confocal microscopic method; type: functional, organism-based; conditions: 5 uM, in the assay text read “at 5 uM” for “at 0.5 uM”; how it was run: as §3
Trypanosoma cruzi [22] = assay: Antitrypanosomal activity against bloodstream trypomastigote stage of Trypanosoma cruzi Y infected in Balb/c mouse macrophages assessed as reduction in number of intracellular amastigotes at 0.5 uM measured after 3 days by hoeschst staining based confocal microscopic method; type: functional, organism-based; conditions: 5 uM, in the assay text read “at 5 uM” for “at 0.5 uM”; how it was run: as §3
Trypanosoma cruzi [23] = assay: as §4, with “100” for “25”; type: functional; set-up: scale not given: the % may be the effect or the level left; how it was run: as §5
Trypanosoma cruzi [24] = assay: as §4, with “100” for “25”, “12” for “8”; type: functional; set-up: scale not given: the % may be the effect or the level left; how it was run: as §5
Trypanosoma cruzi [25] = assay: Antitrypanosomal activity against bloodstream trypomastigote stage of Trypanosoma cruzi Y infected in Balb/c mouse assessed as protection against mouse mortality at 100 mg/kg, po qd administered for 5 consecutive days starting from day 5 post infection measured up to 30 days post treatment; type: functional, organism-based; how it was run: as §5
Mus musculus [26] = assay: Toxicity in Balb/c mouse infected with Trypanosoma cruzi Y trypomastigotes assessed as behavioral alteration at 100 mg/kg, po qd administered for 5 consecutive days starting from day 5 post infection; type: organism-based; conditions: in vivo; how it was run: as §5

Question: Which IC50 (Trypanosoma cruzi [1]) does the source give for `C/C(=N\Nc1nc(-c2ccccn2)cs1)c1ccc(Cl)c(Cl)c1` here?
Answer: 0.37 µM

Question: What about the CC50 at 72 h [2] of the same compound?
Answer: 10.1 µM

Question: What about the CC50 at 72 h [3] of the same compound?
Answer: 10.2 µM

Question: And the selectivity ratio [4]?
Answer: 22

Question: What about the selectivity ratio [5] of the same compound?
Answer: 7

Question: What about the “Ratio IC50” value (Trypanosoma cruzi [6]) of the same compound?
Answer: 28

Question: And the inhibition [7]?
Answer: 17%

Question: What about the Activity (Trypanosoma cruzi [8]) of the same compound?
Answer: Active

Question: And the Activity (Trypanosoma cruzi [9])?
Answer: 74.62%

Question: And the Activity (Trypanosoma cruzi [10])?
Answer: 18.05%

Question: And the Activity (Trypanosoma cruzi [11])?
Answer: 7.13%

Question: What about the Activity (Trypanosoma cruzi [12]) of the same compound?
Answer: 0.19%

Question: And the Activity (Trypanosoma cruzi [13])?
Answer: Dose-dependent effect

Question: And the Activity (Trypanosoma cruzi [14])?
Answer: Dose-dependent effect

Question: What about the CI (Trypanosoma cruzi [15]) of the same compound?
Answer: 0.37

Question: And the Activity (Trypanosoma cruzi [16])?
Answer: 54.6%

Question: And the Activity (Trypanosoma cruzi [17])?
Answer: 64.1%

Question: What about the Activity (Trypanosoma cruzi [18]) of the same compound?
Answer: Active

Question: And the Activity (Mus musculus [19])?
Answer: Non-Toxic

Question: What about the solubility [20] of the same compound?
Answer: Soluble

Question: What does the source list for `O=C(Cn1ccnc1[N+](=O)[O-])NCc1ccccc1` [BENZNIDAZOLE]?
Answer: IC50 (Trypanosoma cruzi [1]): 10.6 µM; CC50 at 72 h [2]: > 50 µM; CC50 at 72 h [3]: > 50 µM; Activity (Trypanosoma cruzi [21]): Active; Activity (Trypanosoma cruzi [22]): Active; Activity (Trypanosoma cruzi [23]): >99%; Activity (Trypanosoma cruzi [24]): >99%; Activity (Trypanosoma cruzi [25]): Active; Activity (Mus musculus [26]): Non-Toxic
